8 compounds from ChEMBL document CHEMBL1127343, “"Glycylcyclines". 3. 9-Aminodoxycyclinecarboxamides” (1994) can be followed below.

In brackets after ≈: the same amount, converted by molar mass.

Type in all cases: functional
For assay [1], the system named is Escherichia coli. The experiment in a line: In vitro antibacterial activity was measured on gram negative bacteria Escherichia coli J3272 tet-C(efflux resistance) cell lines.
Assay [2] deals with Escherichia coli. Kind of assay: In vitro antibacterial activity was measured on gram negative bacteria Escherichia coli PRP-1 tet-a(efflux resistance) cell lines.
The subject of assay [3] is Escherichia coli. The experiment in a line: In vitro antibacterial activity was measured on gram negative bacteria Escherichia coli UBMS 88-1 tet-B(efflux resistance) cell lines.
The test system of assay [4] is Escherichia coli. The experiment in a line: In vitro antibacterial activity was measured on gram negative bacteria Escherichia coli UBMS 90-4 tet-M (ribosomal protection) cell lines. A digest of the protocol: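 Agar dilution MIC on Mueller-Hinton II agar. Inoculum (1–5) × 10^5 CFU/mL, drug range 32–0.004 μg/mL. Plates incubated 18 h at 35 °C in a forced-air incubator. MIC is the lowest concentration that inhibits growth. The strain panel covered tetracycline-sensitive and -resistant strains. Tetracycline, minocycline and doxycycline were run as standards in each assay.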

Assay [5] deals with Escherichia coli. Kind of assay: In vitro antibacterial activity was measured on gram negative bacteria Escherichia coli UBMS 90-5 sensitive cell lines. A digest of the protocol: (§1)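 MIC by agar dilution on Mueller-Hinton II agar; inoculum (1–5) × 10^5 CFU/mL; antibiotic range 32–0.004 μg/mL; plates incubated 18 h at 35 °C in forced-air incubator. MIC taken as lowest concentration inhibiting growth. Tetracycline, minocycline and doxycycline run as standards in each assay.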

For assay [6], the system named is Staphylococcus aureus. The experiment in a line: In vitro antibacterial activity was measured on gram positive bacteria Staphylococcus aureus UBMS 88-7 tet-k(efflux resistance) cell lines.
Assay [7] concerns Staphylococcus aureus. Kind of assay: In vitro antibacterial activity was measured on gram positive bacteria Staphylococcus aureus UBMS 90-1 tet-M (ribosomal protection) cell lines. A digest of the protocol:
as §1

Assay [8] deals with Staphylococcus aureus. The experiment in a line: In vitro antibacterial activity was measured on gram positive bacteria Staphylococcus aureus UBMS 90-3 sensitive cell lines. A digest of the protocol:
as §1

Assay [9] relates to Staphylococcus aureus. The experiment in a line: In vitro antibacterial activity was measured on gram positive bacteria Staphylococcus aureus smith cell lines. A digest of the protocol:
as §1

In assay [10] the test system is Escherichia coli. The experiment in a line: In vitro antibacterial activity was measured on gram negative bacteria Escherichia coli J3272 tet-D(efflux resistance) cell lines.

As to `C[C@H]1c2ccc(NC(=O)[C@@H](N)Cc3ccc(O)cc3)c(O)c2C(=O)C2=C(O)[C@]3(O)C(O)=C(C(N)=O)C(=O)[C@@H](N(C)C)C3[C@@H](O)C21` (stereo not given in full), the MIC against Escherichia coli [1] is 16 µg/mL (≈ 25.7 µM); in the assay with Escherichia coli [2], 32 µg/mL (≈ 51.4 µM); in the assay on Escherichia coli [3], 16 µg/mL (≈ 25.7 µM); against Escherichia coli [4], 8 µg/mL (≈ 12.8 µM); against Escherichia coli [5], 8 µg/mL (≈ 12.8 µM); in the assay with Staphylococcus aureus [6], 32 µg/mL (≈ 51.4 µM). In addition, the results for the MIC with Staphylococcus aureus [7], in the assay on Staphylococcus aureus [8] and in the assay with Staphylococcus aureus [9] were 4 µg/mL (≈ 6.42 µM), 0.5 µg/mL (≈ 0.803 µM) and 1 µg/mL (≈ 1.61 µM), respectively.

On to `C[C@H]1c2ccc(NC(=O)CN(C)C)c(O)c2C(=O)C2=C(O)[C@]3(O)C(O)=C(C(N)=O)C(=O)[C@@H](N(C)C)C3[C@@H](O)C21` (stereo not given in full), for which the MIC was 8 µg/mL (≈ 14.7 µM) against Escherichia coli [1]; 2 µg/mL (≈ 3.67 µM) with Escherichia coli [2]; 1 µg/mL (≈ 1.84 µM) against Escherichia coli [3]; 0.25 µg/mL (≈ 0.459 µM) in the assay with Escherichia coli [4]; 0.5 µg/mL (≈ 0.918 µM) against Escherichia coli [5]; 4 µg/mL (≈ 7.35 µM) in the assay with Staphylococcus aureus [6]. In addition, the figures for the MIC against Staphylococcus aureus [7], in the assay on Staphylococcus aureus [8] and in the assay with Staphylococcus aureus [9] were 0.5 µg/mL (≈ 0.918 µM), 0.12 µg/mL (≈ 0.22 µM) and 0.25 µg/mL (≈ 0.459 µM), respectively.

Consider `C[C@H]1c2ccc(NC(=O)CNC(C)(C)C)c(O)c2C(=O)C2=C(O)[C@]3(O)C(O)=C(C(N)=O)C(=O)[C@@H](N(C)C)C3[C@@H](O)C21` (stereo not given in full), for which the MIC with Escherichia coli [1] came to 1 µg/mL (≈ 1.75 µM); against Escherichia coli [2] it was 1 µg/mL (≈ 1.75 µM); with Escherichia coli [3], 1 µg/mL (≈ 1.75 µM); with Escherichia coli [4] it was 0.5 µg/mL (≈ 0.873 µM); in the assay on Escherichia coli [5] it was 0.5 µg/mL (≈ 0.873 µM); with Staphylococcus aureus [6], 2 µg/mL (≈ 3.49 µM). The figures for the MIC in the assay with Staphylococcus aureus [7], in the assay on Staphylococcus aureus [8] and against Staphylococcus aureus [9] were 1 µg/mL (≈ 1.75 µM), 0.25 µg/mL (≈ 0.437 µM) and 0.5 µg/mL (≈ 0.873 µM), respectively.

For the compound `C[C@H]1c2ccc(NC(=O)[C@@H]3CCCN3)c(O)c2C(=O)C2=C(O)[C@]3(O)C(O)=C(C(N)=O)C(=O)[C@@H](N(C)C)C3[C@@H](O)C21` (stereo not given in full), the MIC against Escherichia coli [1] came out at 8 µg/mL (≈ 14.4 µM); against Escherichia coli [10] it was 1 µg/mL (≈ 1.8 µM); against Escherichia coli [2] it was 16 µg/mL (≈ 28.7 µM); with Escherichia coli [3], 4 µg/mL (≈ 7.19 µM); in the assay on Escherichia coli [4], 2 µg/mL (≈ 3.59 µM); in the assay with Escherichia coli [5], 2 µg/mL (≈ 3.59 µM). Also, the results for the MIC against Staphylococcus aureus [7], against Staphylococcus aureus [8] and against Staphylococcus aureus [9] were 4 µg/mL (≈ 7.19 µM), 1 µg/mL (≈ 1.8 µM) and 2 µg/mL (≈ 3.59 µM), respectively.

With `CCN(CC)CC(=O)Nc1ccc2c(c1O)C(=O)C1=C(O)[C@]3(O)C(O)=C(C(N)=O)C(=O)[C@@H](N(C)C)C3[C@@H](O)C1[C@H]2C` (stereo not given in full), the MIC with Escherichia coli [1] is 2 µg/mL (≈ 3.49 µM); in the assay on Escherichia coli [2], 4 µg/mL (≈ 6.99 µM); with Escherichia coli [3] it was 1 µg/mL (≈ 1.75 µM); with Escherichia coli [4] it was 0.5 µg/mL (≈ 0.873 µM); in the assay on Escherichia coli [5] it was 0.5 µg/mL (≈ 0.873 µM); in the assay on Staphylococcus aureus [6], 1 µg/mL (≈ 1.75 µM). The MIC was 2 µg/mL (≈ 3.49 µM) with Staphylococcus aureus [7], 0.12 µg/mL (≈ 0.21 µM) against Staphylococcus aureus [8] and 0.25 µg/mL (≈ 0.437 µM) against Staphylococcus aureus [9].

In the case of `C[C@H]1c2ccc(NC(=O)[C@@H](N)Cc3ccccc3)c(O)c2C(=O)C2=C(O)[C@]3(O)C(O)=C(C(N)=O)C(=O)[C@@H](N(C)C)C3[C@@H](O)C21` (stereo not given in full), the MIC in the assay with Escherichia coli [10] was determined as 1 µg/mL (≈ 1.65 µM); against Escherichia coli [2] it was 8 µg/mL (≈ 13.2 µM); against Escherichia coli [4], 2 µg/mL (≈ 3.3 µM); with Escherichia coli [5] it was 4 µg/mL (≈ 6.59 µM); against Staphylococcus aureus [6] it was 4 µg/mL (≈ 6.59 µM); against Staphylococcus aureus [7] it was 1 µg/mL (≈ 1.65 µM). The results for the MIC in the assay with Staphylococcus aureus [8] and in the assay with Staphylococcus aureus [9] were 0.5 µg/mL (≈ 0.824 µM) and 0.25 µg/mL (≈ 0.412 µM), respectively.

`CN[C@@H](CC(C)C)C(=O)Nc1ccc2c(c1O)C(=O)C1=C(O)[C@]3(O)C(O)=C(C(N)=O)C(=O)[C@@H](N(C)C)C3[C@@H](O)C1[C@H]2C` (stereo not given in full): the MIC with Escherichia coli [1] came out at 8 µg/mL (≈ 13.6 µM); against Escherichia coli [10], 2 µg/mL (≈ 3.41 µM); with Escherichia coli [2], 16 µg/mL (≈ 27.3 µM); in the assay with Escherichia coli [3], 8 µg/mL (≈ 13.6 µM); against Escherichia coli [4] it was 4 µg/mL (≈ 6.82 µM); with Escherichia coli [5], 4 µg/mL (≈ 6.82 µM). Further, the MIC in the assay on Staphylococcus aureus [7] worked out at 2 µg/mL (≈ 3.41 µM); in the assay with Staphylococcus aureus [8] it was 1 µg/mL (≈ 1.7 µM); in the assay with Staphylococcus aureus [9], 2 µg/mL (≈ 3.41 µM).

With `C[C@H]1c2ccc(NC(=O)[C@H](N)Cc3ccccc3)c(O)c2C(=O)C2=C(O)[C@]3(O)C(O)=C(C(N)=O)C(=O)[C@@H](N(C)C)C3[C@@H](O)C21` (stereo not given in full), the MIC in the assay with Escherichia coli [10] came out at 1 µg/mL (≈ 1.65 µM); against Escherichia coli [2], 16 µg/mL (≈ 26.4 µM); with Escherichia coli [4], 2 µg/mL (≈ 3.3 µM); in the assay on Escherichia coli [5] it was 4 µg/mL (≈ 6.59 µM); against Staphylococcus aureus [6] it was 16 µg/mL (≈ 26.4 µM); against Staphylococcus aureus [7], 8 µg/mL (≈ 13.2 µM). Moreover, the MIC turned out to be 1 µg/mL (≈ 1.65 µM) against Staphylococcus aureus [8] and 0.5 µg/mL (≈ 0.824 µM) with Staphylococcus aureus [9].
